Results: ChEMBL document CHEMBL1124957, “6-Benzoxazinylpyridazin-3-ones: potent, long-acting positive inotrope and peripheral vasodilator agents” (J Med Chem, 1990)

Experiments:
[1] = system: Canis familiaris; experiment: Mean arterial blood pressure in dog following 1.875 mg/kg i.v. administration.; type: functional, Canis lupus familiaris; conditions: route intravenous
Procedure, shortened: (§1)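 Anesthetized adult mongrel dogs (sodium pentobarbital 45 mg/kg ip), artificially respired; MAP from cannulated femoral artery, infusion into femoral vein. Dopamine standard (10–15 μg/kg/min, 3 min) checked inotropic responsiveness. Compounds dissolved in DMF, diluted to 10% final in saline; stepwise 3–4 increasing doses, each infused over 5 min after prior peak. CF, MAP, HR expressed as % change from predrug control vs cumulative dose.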

[2] = system: Canis familiaris; experiment: Heart rate in dog following 1.875 mg/kg i.v. administration.; type: functional, Canis lupus familiaris; conditions: route intravenous; procedure, shortened: as §1
[3] = molecular target: phosphodiesterase fraction III (Canis familiaris); experiment: Inhibition of cardiac phosphodiesterase-3 isolated from canine heart.
[4] = system: Canis familiaris; experiment: Effective dose required to increase the myocardial contractile force (CF) 50% above base line when administered intravenously.; type: functional; conditions: Canis lupus familiaris, Myocardium, iv
Procedure, shortened: (§2)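 Dopamine standard (10–15 μg/kg/min, 3 min) checked inotropic responsiveness. Compounds dissolved in DMF, diluted to 10% final in saline; stepwise 3–4 increasing doses, each infused over 5 min after prior peak. CF, MAP, HR expressed as % change from predrug control vs cumulative dose.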

[5] = system: Canis familiaris; experiment: Myocardial contractile force (CF) in dog after intravenous dose of 1.875 mg/kg; type: functional, Canis lupus familiaris, Myocardium; procedure, shortened: as §1
[6] = system: Canis familiaris; experiment: Heart rate (HR) in dog after intravenous dose of 0.470 mg/kg; type: functional, Canis lupus familiaris; conditions: dose 0.47 mg/kg; procedure, shortened: as §1
[7] = system: Canis familiaris; experiment: Myocardial contractile force (CF) in dog after intravenous dose of 0.470 mg/kg; type: functional, Canis lupus familiaris, Myocardium; conditions: dose 0.47 mg/kg; procedure, shortened: as §1
[8] = system: Canis familiaris; experiment: Mean arterial blood pressure (MAP) in dog after intravenous dose of 0.470 mg/kg; type: functional, Canis lupus familiaris; parameters: unit: % change from predrug control; conditions: dose 0.47 mg/kg; procedure, shortened: as §1
[9] = system: Canis familiaris; experiment: Mean arterial blood pressure (MAP) in dog after intravenous dose of 0.075 mg/kg; type: functional, Canis lupus familiaris; procedure, shortened: as §2
[10] = system: Canis familiaris; experiment: Heart rate (HR) in dog after intravenous dose of 0.075 mg/kg; type: functional, Canis lupus familiaris; procedure, shortened: as §2
[11] = system: Canis familiaris; experiment: Myocardial contractile force (CF) in dog after intravenous dose of 0.075 mg/kg; type: functional, Canis lupus familiaris, Myocardium; procedure, shortened: as §2
[12] = system: Canis familiaris; experiment: Intravenous dose required to increase contractile force (inotropic effect) by 50%; type: functional; conditions: Canis lupus familiaris; procedure, shortened: as §1
[13] = organism: Canis familiaris; experiment: Inotropic and enzyme inhibition effect on heart rate (HR); type: functional, Canis lupus familiaris
[14] = system: Canis familiaris; experiment: Percent change in activity 8 hr after peroral administration in conscious dog at 0.30 mg/kg; type: functional, Canis lupus familiaris; conditions: dose 0.3 mg/kg; route oral
Procedure, shortened: (§3)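 Conscious dogs, instrumented earlier with an LV Konigsberg pressure transducer through a left thoracotomy, with ≥1 week recovery and trained to lie quietly. LV dP/dtmax derived as the contractility index; baseline MAP, HR, dP/dtmax taken first. Compound suspended in 0.1% methylcellulose (10 mL) and given by gavage through a gastric tube. Response recorded as % change, also at 8 h.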

[15] = Index of contractility was determined as the ratio of % of dP/dtmax in conscious dog after (po) administration of a dose of 0.01 mg/kg; type: functional; procedure, shortened: as §3
[16] = system: Canis familiaris; experiment: Percent change in activity 8 hr after peroral administration in conscious dog at 0.10 mg/kg; type: functional, Canis lupus familiaris; conditions: dose 0.1 mg/kg; route oral; procedure, shortened: as §3
[17] = Index of contractility was determined as the ratio of % of dP/dtmax in conscious dog after (po) administration of 0.30 mg/kg; type: functional; conditions: dose 0.3 mg/kg; procedure, shortened: as §3
[18] = Index of contractility was determined as the ratio of % of dP/dtmax in conscious dog after (po) administration of 0.10 mg/kg; type: functional; conditions: dose 0.1 mg/kg; procedure, shortened: as §3
[19] = system: Canis familiaris; experiment: Myocardial contractile force (CF) in dog after intravenous dose of 0.188 mg/kg; type: functional, Canis lupus familiaris, Myocardium; procedure, shortened: as §1
[20] = system: Canis familiaris; experiment: Heart rate (HR) in dog after intravenous dose of 0.188 mg/kg; type: functional, Canis lupus familiaris; procedure, shortened: as §1
[21] = system: Canis familiaris; experiment: Mean arterial blood pressure (MAP) in dog after intravenous dose of 0.188 mg/kg; type: functional, Canis lupus familiaris; procedure, shortened: as §1
[22] = system: Canis familiaris; experiment: Heart rate (HR) in dog after intravenous dose of 0.010 mg/kg; type: functional, Canis lupus familiaris; conditions: dose 0.075 mg/kg, in the assay text read “0.075 mg/kg” for “0.010 mg/kg”; procedure, shortened: as §1

| SMILES | Activity [1] | Activity [2] | IC50 [3] [µM] | ED50 [4] [mg/kg] | Activity [5] | other results |
| --- | --- | --- | --- | --- | --- | --- |
| CS(=O)(=O)N1CCOc2ccc(C3=NNC(=O)CC3)cc21 | -14 | 24 | 9.5 | 1.33 | 76 |  |
| CC(=O)N1CCOc2ccc(C3=NNC(=O)CC3)cc21 | -14 | 20 | 100 | 0.37 | 121 |  |
| O=C1CCC(c2ccc3c(c2)NCCO3)=NN1 | -17 | 15 | 50 | 0.62 | 105 |  |
| CC1CC(=O)NN=C1c1ccc2c(c1)NCCO2 (stereo not given) |  |  | 6 | 0.056 |  | Activity [6]: 44; Activity [7]: 149; Activity [8]: -11 |
| Cc1cc(C2=NNC(=O)CC2C)c2c(c1)N(C)C(=O)CO2 (stereo not given) | -17 | 19 | 7.5 | 0.75 | 98 |  |
| CC1CC(=O)NN=C1c1ccc2c(c1)OC(C)C(=O)N2 (stereo not given) |  |  | 4 | 0.0054 |  | Activity [9]: -17; Activity [10]: 23; Activity [11]: 154 |
| CC1CC(=O)NN=C1c1ccc2c(c1)NC(=O)C(C)O2 (stereo not given) |  |  | 5 | 0.07 |  | Activity [6]: 18; Activity [7]: 157; Activity [8]: -10 |
| CC1CC(=O)NN=C1c1ccc2c(c1)N(S(C)(=O)=O)CCO2 (stereo not given) |  |  | 4 | 0.148 |  | Activity [6]: 17; Activity [7]: 99; Activity [8]: -1 |
| CC1CC(=O)NN=C1c1ccc2c(c1)OC(C)(C)C(=O)N2 (stereo not given) |  |  | 4 | 0.0162 |  | Activity [9]: -28; Activity [10]: 16; Activity [11]: 82 |
| CN1C(=O)C(C)(C)Oc2ccc(C3=NNC(=O)CC3)cc21 | -12 | 8 | 36 |  | 125 | ED50 [12]: 0.8 mg/kg |
| CC1CC(=O)NN=C1c1ccc2c(c1)N(C1CCCC1)C(=O)C(C)O2 (stereo not given) | -5 | 7 | 8 | > 1.88 | 36 |  |
| Cc1cc2c(c(C3=NNC(=O)CC3C)c1)OCC(=O)N2 (stereo not given) | -15 | 8 | 28 | 1.8 | 51 |  |
| CC1CC(=O)NN=C1c1ccc2c(c1)OC(C)(C)C(=O)N2C (stereo not given) |  |  | 6 | 0.0217 |  | Activity [9]: -14; Activity [10]: 19; Activity [11]: 85 |
| Cc1cc(C2=NNC(=O)CC2)c2c(c1)N(C)C(=O)CO2 |  |  | 26 | 0.258 |  | Activity [7]: 73; Activity [13]: 9; Activity [8]: 1 |
| Cc1cc2c(c(C3=NNC(=O)CC3)c1)OCC(=O)N2 | -12 | 2 | 31 | > 1.88 | 32 |  |
| CC(=O)N1CCOc2ccc(C3=NNC(=O)CC3C)cc21 (stereo not given) |  |  | 30 | 0.056 |  | Activity [6]: 35; Activity [7]: 135; Activity [8]: -31 |

| SMILES | Activity [1] | Activity [2] | IC50 [3] [µM] | ED50 [4] [mg/kg] | Activity [5] | other results |
| --- | --- | --- | --- | --- | --- | --- |
| CC1CC(=O)NN=C1c1ccc2c(c1)NC(=O)CO2 (stereo not given) |  |  | 2 | 0.077 |  | Activity [6]: 26; Activity [8]: -14 |
| CN1N=C(c2ccc3c(c2)N(S(C)(=O)=O)CCO3)CCC1=O | 0 | 12 | 100 | > 1.88 | 26 |  |
| CC1Oc2ccc(C3=NNC(=O)CC3)cc2NC1=O (stereo not given) |  | 24 | 14 | 0.49 |  |  |
| Cc1cc2c(cc1C1=NNC(=O)CC1C)NC(=O)CO2 (stereo not given) |  |  | 20 | 0.137 |  | Activity [6]: 20; Activity [8]: -4 |
| CCCCCN1N=C(c2ccc3c(c2)N(S(C)(=O)=O)CCO3)CCC1=O | -6 | -2 | 50 | > 1.88 | 22 |  |
| CC1CC(=O)NN=C1c1ccc2c(c1)N(C(C)C)C(=O)C(C)O2 (stereo not given) | -16 | 8 | 5 | 0.47 | 83 |  |
| CS(=O)(=O)N1CCOc2ccc(C3=NN(c4ccccc4)C(=O)CC3)cc21 | 9 | 6 | 200 | > 1.88 | 30 |  |
| CN1C(=O)COc2ccc(C3=NNC(=O)CC3)cc21 |  |  | 18 | 0.279 |  | Activity [6]: 13; Activity [8]: -4 |
| CC1(C)Oc2ccc(C3=NNC(=O)CC3)cc2NC1=O | -6 | 14 | 23 | 0.65 | 113 |  |
| O=C1CCC(c2ccc3c(c2)NC(=O)CO3)=NN1 |  | 9 | 630 | 0.7 |  |  |
| C=CCN1N=C(c2ccc3c(c2)N(S(C)(=O)=O)CCO3)CCC1=O | 4 | 10 |  | > 1.88 | 37 |  |
| CC1CC(=O)NN=C1c1ccc2c(c1)N(C)C(=O)C(C)O2 (stereo not given) |  |  | 6 | 0.068 |  | Activity [6]: 36; Activity [8]: -15 |
| CC1CC(=O)NN=C1c1ccc2c(c1)OCC(=O)N2 (stereo not given) [BEMORADAN] |  |  | 0.3 | 0.0054 |  | Activity [9]: -21; Change [14]: 65%; Ratio [15]: 43%; Change [16]: 31%; Ratio [17]: 130%; Ratio [18]: 85%; Activity [10]: 25; Activity [11]: 127 |
| O=C1CCC(c2ccc(-n3ccnc3)cc2)=NN1 [IMAZODAN] |  |  |  | 0.0822 |  | Activity [19]: 77; Activity [20]: 8; Activity [21]: -4 |
| CC1(C)C(=O)Nc2ccc(C3=NNC(=O)CC3)cc21 [INDOLIDAN] |  |  | 7 | 0.0084 |  | Activity [9]: -27; Activity [22]: 32; Activity [11]: 110 |
